Measurements as given in publication PMC9543358 (British Journal of Clinical Pharmacology, 2022).
One block for each compound: values may come before it.

Tests used:
[1] = Population pharmacokinetic model of cabotegravir plasma concentrations; type: in vivo, human; details: for IIV of CL/F / IIV of F1 / IIV of KALA / IIV of KAoral / IIV of V2/F: interindividual variability; for Smoke on CL/F (fractional change of CL/F in current smokers): current smoker
Procedure, shortened: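 Human plasma concentrations (23 926 from 1647 adults, HIV‑1‑infected and uninfected, 16 phase 1–3 studies; oral 10–60 mg, IM 200–800 mg) of the test compound were fitted in NONMEM (FOCE with interaction). The model was two‑compartment with first‑order oral and IM absorption and elimination, with a weight power function (shared exponents) on clearances and volumes. BQL data were handled by likelihood, with IOV on KALA/F1.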

[2] = cited from earlier work
albumin in human plasma = details: cited from earlier work
HIV = details: cited from earlier work
[3] = cited from earlier work; remark: listed apart in the source
[4] = cited from earlier work; remark: listed apart in the source
[5] = base model, typical subject of 76.6 kg

IIV of CL/F ([1]; base model): 24.9% | IIV of F1 ([1]; base model): 17.2% | IIV of KALA ([1]; base model): 71.4% | IIV of KAoral ([1]; base model): 61.4% | IIV of V2/F ([1]; base model): 22.6% | CL/F, apparent central clearance [1, 5]: 0.16 L/h | KALA, absorption rate constant for LA IM injection [1, 5]: 0.000642 h⁻¹ | KAoral, absorption rate constant for oral tablet [1, 5]: 1.12 h⁻¹ | race and age as covariates of PK ([1]; covariate evaluation, final model): not significant covariates | BWT on V2/F and V3/F (exponent) ([1]; final model): 0.702 | KALA lower in females than males ([1]; final model): 50.9% | KALA lower in subjects with BMI of 32.5 kg/m^2 (90th percentile) than BMI of 20.9 kg/m^2 (10th percentile) ([1]; final model): 28.6% | KAoral, absorption rate constant for oral tablet ([1]; final model): 1.41 h⁻¹ | BMI exponent on KALA ([1]; final model, BMI/25.4): −0.766 | CL/F, apparent central clearance ([1]; final model, BWT 76.6 kg, not current smoker): 0.151 L/h | Smoke on CL/F (fractional change of CL/F in current smokers) ([1]; final model): 17.4% | Smoke on CL/F (fractional change of CL/F in current smokers) ([1]; final model, listed as cabotegravir): 17.4% | Female on KALA (fractional change) ([1]; final model, female vs male): −50.9% | IIV of CL/F ([1]; final model): 23.3% | IIV of F1 ([1]; final model): 17.4% | IIV of KALA ([1]; final model): 57.9% | IIV of KAoral ([1]; final model): 89.4% | IIV of V2/F ([1]; final model): 20.3% | KALA, absorption rate constant for LA IM injection ([1]; final model, male, unsplit injection, BMI 25.4, needle length 1.5 inch): 0.000733 h⁻¹ | NDL exponent on KALA ([1]; final model, needle length/1.5 inch): 0.478 | Vd/F ([1]; human, plasma, other: oral tablet and LA IM injection, modelled together, V2/F, apparent central compartment volume of distribution, base model, typical subject of 76.6 kg): 5.5 L | dose proportionality of exposure ([1]; oral 10 to 60 mg, LA 200 to 800 mg): dose proportional
Compound: C[C@H]1CO[C@@H]2Cn3cc(C(=O)NCc4ccc(F)cc4F)c(=O)c(O)c3C(=O)N12 [CAB, Cabotegravir]
BWT on V2/F and V3/F (exponent) ([1]; base model, power function of baseline body weight): 0.675 | apparent clearance ([2]; following oral dosing): 0.21 L/h | apparent volume of distribution ([2]; following oral dosing): 12.3 L | route of elimination ([2]; hepatic metabolism): hepatic metabolism via UGT1A1 with a minor component by UGT1A9 | binding in human plasma (primarily to albumin) (albumin in human plasma): > 99% | PA‐IC90, in vitro protein‐adjusted concentration resulting in 90% of the maximum inhibition of viral growth (HIV): 0.166 µg/mL | permeability classification [3]: high permeability | solubility classification [3]: low solubility

Compound: C[C@@H]1CCO[C@H]2Cn3cc(C(=O)NCc4ccc(F)cc4F)c(=O)c(O)c3C(=O)N12 [DTG, dolutegravir]
CL/F higher in current smokers [4]: 16% | estimated absolute oral bioavailability higher in females than in males [4]: 21%
